Test results from ChEMBL document CHEMBL1132701, “Orally active isoxazoline glycoprotein IIb/IIIa antagonists with extended duration of action” (J Med Chem, 1999).

Key:
Homo sapiens = species on record: Homo sapiens; assay: The compound was tested for their ability to inhibit ADP-stimulated platelet aggregation in human platelet rich plasma; format: functional
Outline: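 IC50 for inhibition of ADP-induced aggregation in human platelet-rich plasma, determined in three donors.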

Canis familiaris [1] = assay: Inhibition of ex vivo platelet aggregation in dogs after 24 hr of administration of oral dose of 0.1 mg/kg; conditions: Canis lupus familiaris
Canis familiaris [2] = assay: Inhibition of ex vivo platelet aggregation in dogs after 6 hr of administration of oral dose of 0.1 mg/kg; conditions: Canis lupus familiaris
Canis familiaris [3] = assay: Inhibition of ex vivo platelet aggregation in dogs after 1 hr of administration of oral dose of 0.1 mg/kg; conditions: Canis lupus familiaris
Canis familiaris [4] = assay: Inhibition of ex vivo platelet aggregation in dogs after 24 hr of administration of iv bolus dose of 0.025 mg/kg; format: functional; conditions: Canis lupus familiaris
Outline: (§1)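 Dogs received an iv bolus, mostly 0.025 mg/kg, with some tested at 0.05 mg/kg. Blood was sampled at 1, 5 and 24 h postdose. Ex vivo platelet aggregation was stimulated with ADP (100 μM) and reported as % inhibition; n = 2.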

Canis familiaris [5] = assay: Inhibition of ex vivo platelet aggregation in dogs after 6 hr of administration of oral dose of 0.1 mg/kg; conditions: Canis lupus familiaris; remark: listed apart in the source
Canis familiaris [6] = assay: Inhibition of ex vivo platelet aggregation in dogs after 2 hr of administration of oral dose of 0.1 mg/kg; conditions: Canis lupus familiaris
Canis familiaris [7] = assay: Inhibition of ex vivo platelet aggregation in dogs after 24 hr of administration of iv bolus dose of 0.05 mg/kg; format: functional; conditions: Canis lupus familiaris; outline: as §1

| SMILES | IC50 (Homo sapiens) [nM] | inhibition in vivo at 0.025 mg/kg (Canis familiaris [4]) [%] | also measured |
| --- | --- | --- | --- |
| Cc1ccc(S(=O)(=O)N[C@@H](CNC(=O)CC2CC(c3ccc(C(=N)N)cc3)=NO2)C(=O)O)o1 (stereo partly specified) | 160 |  |  |
| N=C(N)c1ccc(C2=NO[C@@H](CC(=O)NC[C@H](NS(=O)(=O)c3ccccc3C(F)(F)F)C(=O)O)C2)cc1 | 89 |  |  |
| N=C(N)c1ccc(C2=NOC(CC(=O)NC[C@H](NS(=O)(=O)c3cccc4nsnc34)C(=O)O)C2)cc1 (stereo partly specified) | 91 | 0 |  |
| N=C(N)c1ccc(C2=NOC(CC(=O)NC[C@H](NS(=O)(=O)c3ccccc3-c3ccccc3)C(=O)O)C2)cc1 (stereo partly specified) | 80 | 65 |  |
| CCCc1ccc(S(=O)(=O)N[C@@H](CNC(=O)CC2CC(c3ccc(C(=N)N)cc3)=NO2)C(=O)O)cc1 (stereo partly specified) | 130 |  |  |
| CN(Cc1ccccc1)S(=O)(=O)N[C@@H](CNC(=O)CC1CC(c2ccc(C(=N)N)cc2)=NO1)C(=O)O (stereo partly specified) | 86 |  |  |
| Cc1ccccc1S(=O)(=O)N[C@@H](CNC(=O)C[C@@H]1CC(c2ccc(C(=N)N)cc2)=NO1)C(=O)O | 110 |  |  |
| N=C(N)c1ccc(C2=NO[C@@H](CC(=O)NC[C@H](NS(=O)(=O)c3ccccc3)C(=O)O)C2)cc1 | 190 |  |  |
| N=C(N)c1ccc(C2=NOC(CC(=O)NC[C@H](NS(=O)(=O)c3cccc4cccnc34)C(=O)O)C2)cc1 (stereo partly specified) | 81 | 67 |  |

Compounds with a lower IC50 (Homo sapiens), results first:

| IC50 (Homo sapiens) [nM] | SMILES | inhibition in vivo at 0.025 mg/kg (Canis familiaris [4]) [%] | also measured |
| --- | --- | --- | --- |
| 25 | Cc1cccc(S(=O)(=O)N[C@@H](CNC(=O)C[C@H]2CC(c3ccc(C(=N)N)cc3)=NO2)C(=O)O)c1 | 24 | inhibition in vivo at 0.1 mg/kg (Canis familiaris [1]): 60%; inhibition in vivo at 0.1 mg/kg (Canis familiaris [2]): 94%; inhibition in vivo at 0.1 mg/kg (Canis familiaris [3]): 78% |
| 24 | N=C(N)c1ccc(C2=NOC(CC(=O)NC[C@H](NS(=O)(=O)c3cccs3)C(=O)O)C2)cc1 (stereo partly specified) |  |  |
| 51 | N=C(N)c1ccc(C2=NOC(CC(=O)NC[C@H](NS(=O)(=O)c3ccc(Br)cc3)C(=O)O)C2)cc1 (stereo partly specified) |  |  |
| 60 | N=C(N)c1ccc(C2=NOC(CC(=O)NC[C@H](NS(=O)(=O)c3cccc(Br)c3)C(=O)O)C2)cc1 (stereo partly specified) |  |  |
| 37 | Cc1ccc(S(=O)(=O)N[C@@H](CNC(=O)CC2CC(c3ccc(C(=N)N)cc3)=NO2)C(=O)O)cc1 (stereo partly specified) |  |  |
| 69 | Cc1cccc(S(=O)(=O)N[C@@H](CNC(=O)Cc2cc(-c3ccc(C(=N)N)cc3)no2)C(=O)O)c1 |  |  |
| 72 | Cc1ccc(NS(=O)(=O)N[C@@H](CNC(=O)CC2CC(c3ccc(C(=N)N)cc3)=NO2)C(=O)O)cc1 (stereo partly specified) |  |  |
| 34 | Cc1noc(C)c1S(=O)(=O)N[C@@H](CNC(=O)CC1CC(c2ccc(C(=N)N)cc2)=NO1)C(=O)O (stereo partly specified) | 33 |  |
| 42 | CCCCS(=O)(=O)N[C@@H](CNC(=O)CC1CC(c2ccc(C(=N)N)cc2)=NO1)C(=O)O (stereo partly specified) |  |  |
| 39 | N=C(N)c1ccc(C2=NOC(CC(=O)NC[C@H](NS(=O)(=O)Cc3ccccc3)C(=O)O)C2)cc1 (stereo partly specified) | 26 |  |
| 53 | CC(=O)Nc1cnc(S(=O)(=O)N[C@@H](CNC(=O)CC2CC(c3ccc(C(=N)N)cc3)=NO2)C(=O)O)s1 (stereo partly specified) | 68 |  |
| 36 | N=C(N)c1ccc(C2=NO[C@@H](CC(=O)NC[C@H](NS(=O)(=O)c3ccccc3Br)C(=O)O)C2)cc1 |  | inhibition in vivo at 0.1 mg/kg (Canis familiaris [1]): 40%; inhibition in vivo at 0.1 mg/kg (Canis familiaris [5]): 73%; inhibition in vivo at 0.1 mg/kg (Canis familiaris [6]): 29% |
| 36 | N=C(N)c1ccc(C2=NOC(CC(=O)NC[C@H](NS(=O)(=O)c3ccccc3Br)C(=O)O)C2)cc1 (stereo partly specified) |  | inhibition in vivo at 0.05 mg/kg (Canis familiaris [7]): 100% |
